From PubChem
A selection: hits, their analogues and other compounds. The true share with any hit is near 1.4%.
ZTA counter: ZTA (EBV) inhibition in EBNA-1 counter-screen | ZTA-DNA binding, fluorescence polarization | AID 2234 | inhibition, % at 11 µM | 0.15% of 320,000 active; in the data active = inhibition above about 33%
Target sequence (P03206 whole entry, looked up): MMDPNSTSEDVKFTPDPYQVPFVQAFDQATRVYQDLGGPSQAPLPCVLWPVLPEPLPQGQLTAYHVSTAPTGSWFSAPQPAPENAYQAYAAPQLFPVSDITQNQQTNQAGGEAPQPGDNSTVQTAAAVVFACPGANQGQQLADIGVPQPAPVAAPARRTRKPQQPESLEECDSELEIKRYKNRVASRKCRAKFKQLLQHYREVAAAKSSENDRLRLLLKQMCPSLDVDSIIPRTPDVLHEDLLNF
NS3 helicase inh: inhibitors of HCV NS3 helicase, primary screen, biochemical, Cy5 molecular beacon fluorescence | Hepatitis C virus NS3 helicase | NS3 helicase DNA unwinding | inhibition, % at 10.9 µM | 0.56% of 290,000 active | AID 1800, 2009;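 active = inhibition above the mean of all tested compounds plus 3 SD, set per campaign, cut at about 35% in these data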
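System: HCV NS3 helicase fragment; control set: DMSO and thioflavine S; technique: Cy5 fluorescence at 0 and 60 min, beacon hairpin quenching; reagent: beacon DNA duplex substrate plus ATP; replicates: singlicate; schedule: 1 h reaction at 25 °C, ATP-initiated; medium: MOPS buffer pH 6.5 with MgCl2, DTT, Tween20, BSA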
EBNA-1 inh: EBNA-1 DNA-binding inhibitors, primary screen, biochemical, fluorescence polarization; 0.34% of 300,000 active; inhibition, % at 14.8 µM; in the data active = inhibition above about 28%
Fh CTSL1 inh: Fasciola hepatica cathepsin L1 inhibitors, primary screen, counter-screen for PFM18AAP inhibitor project, biochemical, QFRET, fluorogenic peptide substrate; recombinant F. hepatica cathepsin L1, Z-Leu-Arg-MCA fluorescence; inhibition, % at 5.96 µM; 0.49% of 300,000 active;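 active = inhibition above the mean of all tested compounds plus 3 SD, set per screening campaign, cut at about 17% in these data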
Each line names hits and unclear results; the compound was inactive in the other large screens.

O=C(Cc1ccccc1)Nc1scc(-c2ccccc2)c1C(=O)N1CCOCC1	none
Cc1cc(C)c(NC(=O)c2ccccc2CCc2ccccc2)c(C)c1	Fh CTSL1 inh 17
COc1ccc(-c2cc3c(=O)n(CC(=O)NCCCN4CCN(Cc5ccccc5)CC4)ncn3n2)cc1	none
CCC(=O)Oc1oc(-c2ccccc2)nc1C=Nc1ccc(C)cc1	Fh CTSL1 inh 26.5
CN1c2ccccc2C(C)(C)C12C=Nc1c(ccc3ccccc13)O2 (centres undefined)	Fh CTSL1 inh 21
COc1ccc(Cc2noc(CN3CCCN(Cc4ccc(F)cc4)CC3)n2)cc1OC	none
COc1ccc(NC(C)=O)cc1S(=O)(=O)Nc1ccccc1C(=O)N1CCCC1	none
COc1ccc(C(CCN(Cc2ccc(OC)c(OC)c2)C(C)=O)c2ccccc2)cc1 (centres undefined)	none
CCCCCN(C(=O)CCC(=O)OCC(=O)N1CCCCC1C)c1c(N)n(CCCC)c(=O)[nH]c1=O (centres undefined)	none
COc1cccc(NC(=O)CN(C)C(=O)c2ccccc2OCc2c(C)noc2C)c1	Fh CTSL1 inh 26.6 (no result: NS3 helicase inh)
CCN1/C(=C/C=C/c2oc3ccc4ccccc4c3[n+]2CC)Oc2ccc3ccccc3c21	EBNA-1 inh 28.7
CC(C)C[C@H](NC(=O)OC(C)(C)C)C(=O)N[C@@H](CO)[C@H](O)[C@@H]1C[C@@H]1C(=O)N1CCCC1	Fh CTSL1 inh 45.1
N/C(=N\OS(=O)(=O)c1ccc(Br)cc1)c1ccncc1	Fh CTSL1 inh 29
Cc1c(C(=O)c2ccc(Cl)cc2[N+](=O)[O-])c2ccccn2c1CCC#N	none
COc1ccc(/C=C/C=C2\N=C(SC)SC2=O)cc1	none
O=C(CN1C(=O)C2C3C=CC(C3)C2C1=O)Nc1ccc2nccnc2c1 (centres undefined)	Fh CTSL1 inh 20
Cc1cc(C)c(S(=O)(=O)c2ccc(C(C)(C)C)cc2)c(Cl)n1	none
Cc1cccc(N(CC(=O)NC(C)(C)C)C(=O)CCC(=O)Nc2ccccn2)c1	Fh CTSL1 inh 17.7
COc1cc(/C=C2/SC(=S)N(Cc3ccccc3)C2=O)cc(Cl)c1O	NS3 helicase inh 48
COc1ccc(/C=N/NC(=O)c2cccc(NC(=O)c3ccccc3Cl)c2)cc1OC	none
CCC(C)C(NC(=O)c1ccc(Cl)cc1)C(=O)Nc1cccnc1 (centres undefined)	none
O=C(CSc1nnc(NC(=O)c2ccco2)s1)NC1CCCCC1	none
CN1CCN(C(=O)C2=C[C@@H](c3ccc(Br)cc3)C[C@@H](OCc3ccc(CO)cc3)O2)CC1	Fh CTSL1 inh 17
O=C(O)c1ccc(NC2=C/C(=N/S(=O)(=O)c3ccccc3)c3ccccc3C2=O)cc1	none (no result: ZTA counter, EBNA-1 inh, Fh CTSL1 inh)
CCc1ccc(S(=O)(=O)/N=C2\C=C(Nc3ccc(O)cc3)C(=O)c3ccccc32)cc1	Fh CTSL1 inh 63.4
O=C(NCc1ccccc1)C1CCN(S(=O)(=O)c2ccc(N3CCCC3=O)cc2)CC1	Fh CTSL1 inh 17.2
O=C(Nc1nnc(-c2ccc(Cl)s2)o1)C1CC1	none
COc1cc(CNc2ccc(N3CCCC3)cc2)cc(Cl)c1OC	ZTA counter 127.4, EBNA-1 inh 110.7
COc1ccc(C(CNC(=O)C2CC2)N(C)C)cc1 (centres undefined)	none
CCOc1ccc(/C=C2\SC(=S)N(C(C(=O)O)c3ccccc3)C2=O)cc1OC (centres undefined)	none
CCOC(=O)c1sc(=NC(=O)c2c(F)cccc2F)n(C)c1C	Fh CTSL1 inh 18.4
CCc1ccc(S(=O)(=O)/N=C2/C=C(Sc3ncn[nH]3)C(=O)c3ccccc32)cc1	Fh CTSL1 inh 100.3
COCCN(CCOC)S(=O)(=O)c1ccc(C(=O)Nc2nc(C)c(C(C)=O)s2)cc1	Fh CTSL1 inh 20.0
O=C(c1noc2c1CCc1ccccc1-2)N1CCCc2ccccc21	none
CCCCNC(=O)OCCNC(=O)Oc1cccc(C)c1	Fh CTSL1 inh 45
COc1ccc(-c2nc(-c3ccc(C(=O)O)cc3)no2)cc1	none (no result: NS3 helicase inh)
CCN(CC)C(=O)C1CCCN(C(=S)Nc2cccc3ccccc23)C1 (centres undefined)	none
Cn1c(SCc2ccccc2)nc(N)c(N=O)c1=O	none (no result: NS3 helicase inh)
Cc1ccc(-n2cc(CNCCCN3CCCC3=O)c(-c3ccc(F)cc3)n2)cc1	none
Cc1ccc(NC(=O)COc2ccc3c(c2)CCC3)nc1	none (no result: NS3 helicase inh)
O=C(Nc1ccc2nc(-c3ccco3)c(-c3ccco3)nc2c1)NC1CC1	NS3 helicase inh 47.4 (no result: ZTA counter, EBNA-1 inh, Fh CTSL1 inh)
